# Most compounds without a hit are left out; they make up all but 3.1% or so of the library.
# KCNQ1 act = potentiators or activators of human KCNQ1 potassium channel. AID 2648. CHO-K1 KCNQ1, thallium flux FluxOR fluorescence; stronger effect = higher value. P51787. 310,000 tested, 0.35% active. B-score at 10 µM;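 active means fluorescence ratio B-score, a plate-corrected score, at least three library SD, with initial intensity B-score within 5 SD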
#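 Schedule – 37 °C overnight plating, 90-min dark dye load, 20-min compound pretreatment · System – stable KCNQ1 CHO-K1 line · Probe or stimulus – thallium- and potassium-containing depolarizing buffer · Measured by – kinetic FluxOR fluorescence, 10 s baseline plus 110 s post-stimulus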
# KCNK9 block = blocks the human KCNK9 two-pore domain potassium channel | Q9NPC2 | HEK293 KCNK9, FluxOR thallium flux fluorescence; stronger effect = lower value | B-score at 10 µM | 310,000 tested, 1.2% active | AID 488922;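 active means ratio B-score over 3 SD below the library mean, with starting fluorescence within 5 SD of its mean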;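 further: negative B-score means less thallium flux so channel inhibition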
# KCNQ1 inh = inhibitors of human KCNQ1 potassium channel; P51787; CHO-K1 KCNQ1, FluxOR thallium flux fluorescence; stronger effect = higher value; B-score at 10 µM; 310,000 tested, 1.3% active;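 active means compounds whose thallium flux B-score, printed positive for inhibition, exceeds three library SD while starting fluorescence stays within three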;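 further: channel opened by potassium depolarization with thallium stimulus after 20 min compound exposure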
# hERG protect = hERG (human) protection from proarrhythmic block. Q12809. CHO-hERG, FluxOR thallium flux, dofetilide IC70 present. activation (rescue from dofetilide block), less the hit threshold, % at 10 µM. 310,000 tested, 0.51% active;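 active means activation above the mean of controls blocked by dofetilide plus 5 SD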;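 further: thallium influx through hERG after potassium depolarization seen as dye fluorescence rise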
# Target sequence (Q12809 whole entry, looked up): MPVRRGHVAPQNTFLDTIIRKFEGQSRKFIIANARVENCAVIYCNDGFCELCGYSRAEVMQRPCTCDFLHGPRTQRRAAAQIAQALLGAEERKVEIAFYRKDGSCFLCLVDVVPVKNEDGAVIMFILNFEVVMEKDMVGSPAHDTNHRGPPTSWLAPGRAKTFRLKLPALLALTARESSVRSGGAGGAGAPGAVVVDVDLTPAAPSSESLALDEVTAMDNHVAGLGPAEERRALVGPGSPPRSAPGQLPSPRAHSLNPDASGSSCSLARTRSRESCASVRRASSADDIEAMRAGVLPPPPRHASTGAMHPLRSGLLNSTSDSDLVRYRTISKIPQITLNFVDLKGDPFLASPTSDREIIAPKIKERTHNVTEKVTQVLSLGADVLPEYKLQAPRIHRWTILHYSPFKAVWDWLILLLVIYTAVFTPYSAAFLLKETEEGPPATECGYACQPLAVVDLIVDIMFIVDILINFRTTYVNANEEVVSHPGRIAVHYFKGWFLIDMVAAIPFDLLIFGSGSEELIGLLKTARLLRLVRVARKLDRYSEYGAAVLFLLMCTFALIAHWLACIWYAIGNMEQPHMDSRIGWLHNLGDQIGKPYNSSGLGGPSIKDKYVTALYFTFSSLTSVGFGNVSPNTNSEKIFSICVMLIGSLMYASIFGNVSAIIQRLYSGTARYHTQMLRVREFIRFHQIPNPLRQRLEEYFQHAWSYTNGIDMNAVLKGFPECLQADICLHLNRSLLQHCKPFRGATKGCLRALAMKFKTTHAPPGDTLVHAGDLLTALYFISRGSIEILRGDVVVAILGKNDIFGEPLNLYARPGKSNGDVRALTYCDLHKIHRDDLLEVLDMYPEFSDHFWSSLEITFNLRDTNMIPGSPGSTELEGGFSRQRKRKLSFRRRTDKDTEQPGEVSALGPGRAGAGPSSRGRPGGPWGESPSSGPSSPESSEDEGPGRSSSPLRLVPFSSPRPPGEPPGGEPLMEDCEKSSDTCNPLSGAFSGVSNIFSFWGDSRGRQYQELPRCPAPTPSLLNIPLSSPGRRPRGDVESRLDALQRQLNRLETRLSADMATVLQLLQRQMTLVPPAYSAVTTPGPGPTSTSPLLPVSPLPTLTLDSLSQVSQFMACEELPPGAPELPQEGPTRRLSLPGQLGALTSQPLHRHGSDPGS
# KCNK3 inh = human KCNK3 channel inhibition, primary screen | B-score at 10 µM | AID 602410 | CHO-KCNK3 thallium flux, FluxOR fluorescence; stronger effect = lower value | 340,000 tested, 0.84% active | O14649;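 active means B-score under library mean minus 4 SD, starting fluorescence ratio at most library mean plus 5 SD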;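 further: more negative B-score means stronger inhibition of thallium flux through KCNK3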
# KCNK3 confirm = human KCNK3 channel inhibition, confirmation assay; ratio percent of control, % at 10 µM; CHO-KCNK3 thallium flux, FluxOR fluorescence; 0% buffer, 100% carvedilol maximal block; 2,400 tested, 99% active; shares compounds with KCNK3 inh;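 active means ratio percent of control, averaged over triplicates, above buffer control mean plus 5 SD, cut at about 64% in these data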;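 further: ratio is the fluorescence rise from min to max over baseline after thallium stimulus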
# KCNK3 noninduced = activity in cells without induced KCNK3 expression; shares compounds with KCNK3 inh; non-induced KCNK3 parental cells, FluxOR thallium flux; stronger effect = lower value; thallium flux ratio (lower = more inhibition) at 10 µM; 2,400 tested, 40% active;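 active means thallium flux ratio, averaged over three wells, more than 5 SD below the buffer control mean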;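 further: host cells are CHO cells without KCNK3 induction; ratio is peak minus trough fluorescence over baseline then normalized to buffer controls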
# An asterisk follows results filed as active; i = inactive; . = no result shown.
SMILES,KCNQ1 act,KCNK9 block,KCNQ1 inh,hERG protect,KCNK3 inh,KCNK3 confirm,KCNK3 noninduced
CCN(CC(=O)Nc1ccc2c(c1)OCCO2)CC(=O)Nc1ccc(C)c([N+](=O)[O-])c1,.,.,.,.,i,.,.
O=C(C1CCCCC1)N1CCN(c2ccnc3cc(Cl)ccc23)CC1,i,i,i,-21,-8.8*,115*,i
OC(Cc1cccnc1)c1ccccc1 (stereo unspecified),.,.,.,.,i,.,.
CCC(=O)Nc1ccc2c(c1)N(C(C)=O)c1ccccc1CC2,i,i,i,-6,i,.,.
C=CCn1c(COc2ccc(F)cc2)nnc1SCC(=O)NC1CCS(=O)(=O)C1 (stereo unspecified),i,i,i,-13,i,.,.
O=C(c1ccccc1)c1ccc(Sc2ccc([N+](=O)[O-])cc2)cc1,i,i,i,-20,-8.8*,115*,0.15*
C=CCn1c2ccccc2c2nnc(SCCN3CCCCC3)nc21,i,i,i,-10,i,.,.
O=C(N/N=C/c1cccc(Oc2ccccc2)c1)c1ccccc1Br,i,i,i,1,-12*,91*,i
Cc1cc2oc(=O)cc(CN(C)Cc3cccc(F)c3)c2cc1C,i,i,i,-8,-8.7*,112*,i
CC(=O)N1c2ccc(S(=O)(=O)N3CCCC3)cc2CC1C(=O)Nc1cc(C)cc(C)c1 (stereo unspecified),i,i,i,-10,i,.,.
Cc1ccc(S(=O)(=O)Nc2ccccc2N=Cc2c(F)c(F)c(F)c(F)c2F)cc1,.,.,.,.,-12*,114*,0.15*
COc1cccc(CN2CCN(S(=O)(=O)c3ccc(Cl)s3)CC2)c1,i,i,i,-4,-9.2*,116*,0.13*
COc1ccc(/C=N/NC(=O)c2cccs2)c2ccccc12,i,i,i,-14,-11*,115*,0.15*
O=C(/C=C1\NC2(CCCC2)Cc2ccccc21)C(=O)N/N=C/c1ccccc1O,i,i,i,-12,i,.,.
COc1ccccc1CN(C)C(=O)c1cc(-c2cccs2)nc2ccccc12,i,i,i,-14,-13*,119*,0.14*
Cc1cccc2c1-c1sc(C(=O)N3CCCCC3)cc1CO2,i,i,i,-6,-12*,90*,i
CCOc1ccc(N2CC(C(=O)Nc3ccc4c(c3)OCCO4)CC2=O)cc1 (stereo unspecified),i,i,i,-15,i,.,.
O=C(COC(=O)c1ccc(Cl)cc1)NC(=O)NC1CCCC1,.,.,.,.,i,.,.
Cc1ccc2[nH]c(=O)c(C(c3nnnn3C3CCCC3)N(Cc3cccnc3)Cc3ccco3)cc2c1 (stereo unspecified),i,i,i,-10,i,.,.
COCCn1c(SCc2cccc(F)c2)nc2cc(C(=O)OC)ccc2c1=O,i,i,i,-4,-9*,107*,i
Cc1ccc(OC(=O)c2cccc(S(=O)(=O)N(C)C)c2)c(-n2nc3ccccc3n2)c1,i,-7.1*,i,-6,i,118*,i
C=C1C(=O)O[C@H]2C[C@]3(C)C([C@@H](OC(=O)/C(C)=C/C)[C@H]12)[C@](C)(O)CC[C@H]3O (stereo partly specified),i,i,i,-4,i,.,.
Cc1cccc(Sc2c(C=O)c3ccccc3n2C)c1,i,i,i,-6,-10*,110*,0.14*
CC1(C)Cc2cccc(C(=O)Nc3ccncc3)c2O1,i,i,i,-6,i,.,.
O=C(CNC(=O)OCc1ccccc1)NCC(=O)Oc1ccc([N+](=O)[O-])cc1,.,.,.,.,i,.,.
SMILES,KCNQ1 act,KCNK9 block,KCNQ1 inh,hERG protect,KCNK3 inh,KCNK3 confirm,KCNK3 noninduced
COCn1c(COc2ccc3ccccc3c2)nc2ccccc21,i,i,i,-8,-8.8*,95*,i
O=c1[nH]c([N+](=O)[O-])nn1C(c1ccccc1)c1ccccc1,i,i,i,-5,-10*,0,i
CC(C)Sc1nc(N2CCCC2)c2c(c1C#N)CC(C)(C)OC2,i,i,i,-9,-10*,118*,0.14*
CCOc1ccc(/C=N/O)cc1,i,i,i,-6,i,.,.
O=C(NCCCNC(=O)c1ccc(-c2cc(Cl)ccc2Cl)o1)c1cnccn1,i,i,i,-7,i,.,.
CN(CC(=O)Nc1ccccc1Cl)C(=O)COC(=O)c1ccccc1[N+](=O)[O-],i,i,i,-11,i,.,.
CC1CCCC1/C(=N/O)c1ccccc1 (stereo unspecified),i,i,i,-6,i,.,.
Cc1cc(NC(=O)c2cc3ccccc3o2)ccc1NC(=O)c1ccccc1,i,i,i,-3,-10*,0,i
O=C(Cc1ccccc1)Nc1ccc(NC(=O)c2cccc(Cl)c2)cc1,i,i,i,-2,i,.,.
COc1ccc(C)cc1NC(=O)c1ccc(S(=O)(=O)N2CCCCC2)cc1,i,i,i,-13,-9.7*,106*,0.16*
Cn1c(=O)c(NC2CCCCC2)c2c3c(cccc31)C(=O)c1ccccc1-2,.,.,.,.,i,.,.
Cc1noc(C)c1S(=O)(=O)Nc1ccc(C(C)C)cc1,i,i,i,0,i,.,.
CCC(=O)Nc1ccc(/C(C)=N\NC(=O)c2ccc(C)s2)cc1,i,i,i,-1,i,.,.
CN(c1ccccc1)S(=O)(=O)c1ccc(NC(=O)c2nc(S(C)(=O)=O)ncc2Cl)cc1,i,i,i,-20,-9*,106*,0.15*
COc1ccccc1Oc1ccc(S(=O)(=O)N2CCCCC2C)cc1 (stereo unspecified),i,i,i,-12,-12*,108*,0.16*
Cc1ccc(OC(=O)c2cccc(S(=O)(=O)N3CCCC3)c2)c(-n2nc3ccccc3n2)c1,i,i,i,-6,-9.3*,110*,i
NC(=O)C1CCCN(C(=O)c2ccc(-c3cccc(Cl)c3Cl)o2)C1 (stereo unspecified),.,.,.,.,i,.,.
CCCSc1nnc2c(n1)OC(c1cccn1C)N(C(C)=O)c1ccccc1-2 (stereo unspecified),i,i,i,-7,-13*,122*,i
O=C(CNC(=O)c1cccc(F)c1)OCCOc1cccc(Cl)c1,i,i,i,-17,-8.7*,104*,i
